Source: PubChem
Shown are actives, neighbours in structure and some others; about 3.1% of the full set was active somewhere.
PP1 counter: PP1-alpha (human) inhibition in PP5 counter-screen | AID 2235 | 320,000 tested, 0.9% active | purified PP1alpha, OMFP fluorescence | inhibition, % at 6.7 µM | P62136;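 active = inhibition above the mean inhibition of all tested compounds plus 3 SD, computed separately for each screening campaign, cut at about 15% in these data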
Target sequence (P62136 whole entry, looked up): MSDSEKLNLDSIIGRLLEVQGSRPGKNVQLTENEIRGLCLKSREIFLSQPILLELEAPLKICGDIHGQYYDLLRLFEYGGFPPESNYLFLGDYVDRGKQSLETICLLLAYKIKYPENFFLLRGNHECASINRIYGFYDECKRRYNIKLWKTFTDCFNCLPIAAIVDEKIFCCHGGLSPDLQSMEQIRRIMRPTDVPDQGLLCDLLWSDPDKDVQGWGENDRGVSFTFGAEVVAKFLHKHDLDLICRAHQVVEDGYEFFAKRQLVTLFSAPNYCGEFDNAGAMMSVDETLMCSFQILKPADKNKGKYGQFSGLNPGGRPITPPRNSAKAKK
NadD inh: blocks S. aureus nicotinate mononucleotide adenylyltransferase | purified NadD enzyme, colorimetric absorbance read-out | 360,000 tested, 0.78% active | inhibition, % at 20 µM | AID 602399; in the data active = inhibition above about 26%
PP5 primary: PP5 (human) phosphatase inhibition. P53041. purified PP5c, OMFP substrate fluorescence. inhibition, % at 6.7 µM. 320,000 tested, 0.18% active;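 active = inhibition above the campaign's mean inhibition across all tested compounds plus 3 SD, cut at about 9.5% in these data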;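 also: 0% = DMSO only and 100% = 100 µM cantharidin control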
Fh CTSL1 inh: cathepsin L1 inhibition, PFM18AAP counter-screen; recombinant F. hepatica cathepsin L1, Z-Leu-Arg-MCA fluorescence; inhibition, % at 5.96 µM; 300,000 tested, 0.49% active; AID 1906;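 active = inhibition above the mean of all tested compounds plus 3 SD, set per screening campaign, cut at about 17% in these data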;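 also: 0% = plate median of test compound wells and 100% = 1 µM Z-Phe-Ala-diazomethylketone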
HCV core dimer: HCV core protein dimerization inhibition | inhibition, % at 5 µM | TR-FRET GST/Flag-core106 dimerization, 1536-well | 300,000 tested, 0.33% active;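 active = inhibition above the mean of all tested compounds plus 3 SD, set per screening campaign, cut at about 45% in these data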
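Material: Tagged HCV core106 pair (GST and Flag) | Amount: GST-core106 13.5 nM, Flag-core106 17 nM | Medium: KF-containing HEPES buffer, pH 7.45, DTT, CHAPS, BSA | Reagent: Eu donor and XL665 acceptor anti-tag antibodies | Schedule: 4 h at 22.5 °C | Technique: Time-resolved FRET, ex 340 nm, em 617 and 671 nm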
Myeloid diff 2: myeloid differentiation induction | AID 624256 | calls only at 10 µM | 360,000 tested, 1% active | ER-HoxA9 myeloid progenitors, lysozyme-GFP differentiation, flow cytometry;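 active = normalized GFP-positive differentiation at or above the plate's own cutoff, the solvent-only control mean plus 3 SD; inconclusive = no clear call, values can overlap the other calls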;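 also: cells exposed to compound for four days before flow analysis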
Myeloid diff: myeloid differentiation induction. shares compounds with Myeloid diff 2. ER-HoxA9 myeloid progenitors, GFP/Mac1 double-positive flow. calls only. 2,300 tested, 2% active. AID 651706;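 active = share of green or green-and-red cells above 9 and 9% in run 1 or 4 and 3% in run 2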
GFP autofluor: flagged as fluorescent in myeloid differentiation counter-screen; shares compounds with Myeloid diff 2; ER-HoxA9 myeloid progenitors, no estrogen, GFP autofluorescence flow cytometry; vehicle wells 0%, positive control 100%; fluorescence response, % (no concentration beside the values); 2,300 tested, 7.4% active;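 active = over 5% cells positive for green fluorescent reporter, or over 2% positive for both it and APC stain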;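 also: range taken on the double positive population between DMSO and positive control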
Numbers without * were called inactive; i = inactive; ? = inconclusive; / = no result shown; + = active, no number.

SMILES | PP1 counter | NadD inh | PP5 primary | Fh CTSL1 inh | HCV core dimer | Myeloid diff 2 | Myeloid diff | GFP autofluor
Nc1nc(SCC(=O)N2N=C3/C(=C\c4ccco4)CCCC3C2c2ccco2)n[nH]1 (stereo not drawn) | / | 8.1 | / | / | / | i | / | /
O=C(c1ccccc1)C1CCN(C(=O)c2c(F)cccc2F)CC1 | 2.3 | -6.0 | 1.5 | -0.5 | -5.8 | i | / | /
COc1ccc2c(c1OC)CN1CCc3cc4c(cc3[C@@H]1[C@@H]2O)OCO4 | -2.4 | -1.7 | -1.0 | 2.6 | 0.7 | + | i | 2.8
CO/N=C(\CS(=O)(=O)Cc1ccc(OC)cc1)c1ccc(Cl)cc1 | 1.7 | -8.7 | 1.4 | -1.9 | -0.1 | i | i | 2.9
COc1cc(S(=O)(=O)N2CCC(c3nc4ccccc4s3)CC2)ccc1S(=O)(=O)N1CC(C)CC(C)C1 (stereo not drawn) | -4.9 | 3.2 | 2.2 | 5.2 | -0.1 | i | i | 0.9
Cc1ccc(/C=N/NC(=O)CNC(=O)COc2ccc(Cl)cc2)o1 | -0.9 | -6.2 | 0.0 | -0.9 | 2.2 | + | i | 0.4
CN1CCS/C1=C/C=C1/SC(=S)N(Cc2ccccc2)C1=O | 10.2 | -1.8 | 1.8 | 6.6 | -4.5 | + | i | 22.7*
CCCS(=O)(=O)NC(=O)C1(C)CCCN(C(=O)c2nc3ccccc3s2)C1 (stereo not drawn) | / | 1.4 | / | / | / | i | / | /
CCN1CCc2c(sc(NC(=O)c3ccc(S(=O)(=O)N(CC)c4ccccc4)cc3)c2C(N)=O)C1 | -6.5 | 8.9 | 3.7 | -4.5 | -0.4 | + | i | 15.0*
COC(=O)C1CC2=C(CCCC2=O)NC1=O (stereo not drawn) | / | 0.6 | / | / | / | i | i | 0.0
COc1ccc(OC)c(NC(=O)CNC(=O)c2ccc([N+](=O)[O-])cc2)c1 | 0.4 | -9.4 | -0.4 | 0.6 | 0.8 | i | i | 0.0
COc1cccc(CNC(=O)c2cc(S(=O)(=O)N3CCOCC3)ccc2N2CCCC2)c1 | -2.8 | 2.2 | -2.4 | / | / | i | / | /
Cc1cc(C)n(CC(=O)NC2C(=O)N3C(C(=O)O)=C(CSc4nnc(C)s4)CSC23)n1 (stereo not drawn) | 4.0 | -6.2 | -0.9 | 2.4 | -0.6 | i | / | /
CC1CCC(NC(=O)CC(C)(C)Cc2nc3ccccc3c(=O)[nH]2)CC1 (stereo not drawn) | 0.8 | -4.8 | 1.6 | -0.1 | -13.9 | i | i | 1.2
Cn1c(N)c(C(=O)COC(=O)c2cc(-c3ccccc3)nc3ccccc23)c(=O)n(C)c1=O | 0.0 | / | 1.8 | -5.8 | 10.0 | / | / | /
COc1ccccc1-n1c(=S)sc2c(=O)n(Cc3ccco3)c(SC)nc21 | 7.8 | -6.1 | 2.1 | 0.9 | 11.2 | i | i | 0.4
COC(=O)[C@H](CCSC)NC(=O)NCc1cccs1 | -0.7 | -3.0 | 1.4 | 3.9 | 2.4 | i | i | 0.3
CCOC(=O)C1CCCN(C(=O)c2ccc3c(c2)OCO3)C1 (stereo not drawn) | -0.2 | -6.2 | 0.7 | 3.2 | -0.6 | i | / | /
